From article PMC6217956 (The FEBS journal, 2016)

Assays:
Assay type in all cases: binding
PTN = target: T1, PTN (Homo sapiens, UniProt P21246); assay: PRE control experiment with 4-hydroxy-TEMPO; details: under the condition of the PRE experiments
T1 sequence (P21246 33-168): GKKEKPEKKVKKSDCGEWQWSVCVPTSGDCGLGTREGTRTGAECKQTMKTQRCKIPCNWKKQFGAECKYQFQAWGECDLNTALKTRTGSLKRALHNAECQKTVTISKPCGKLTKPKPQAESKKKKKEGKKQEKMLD

[1] = target: T2, C-terminal truncated PTN (residues 1 to 114) (Homo sapiens, UniProt P21246); assay: Immobilized CSA and CSE ELISA of C-terminal truncated PTN; details: immobilized native CS, biotinylated truncated PTN (residues 1 to 114)
T2 sequence (P21246 33-146): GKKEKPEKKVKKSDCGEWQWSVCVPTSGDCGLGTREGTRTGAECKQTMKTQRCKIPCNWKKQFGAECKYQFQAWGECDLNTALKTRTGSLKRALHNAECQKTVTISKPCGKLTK
Outline: (§1)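 Human PTN (wild type or residues 1–114) was expressed in E. coli Origami B (DE3), purified on a heparin column, and biotinylated by EDC coupling to amine-PEG-biotin (MES pH 5.5). CSA or CSE was EDC/NHS-crosslinked overnight to poly-L-lysine-coated amine plates, then blocked with 5% BSA for 1.5 h. PTN at 2.5–0.015 μg/ml, 1 h; streptavidin-HRP 1 h; TMB; HCl stop; A450. Kd by 1:1 Langmuir fit; ≥3 runs, triplicate points.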

wild type PTN = target: T3, wild type PTN (Homo sapiens, UniProt P21246); assay: Immobilized CSA and CSE ELISA of wild type PTN; details: immobilized native CS, biotinylated wild type PTN, Langmuir isotherm 1:1
T3 sequence (P21246 33-168): T1 sequence (P21246 33-168)
Outline: as §1

Compound | non-specific interactions between the TEMPO moiety and PTN (PTN) | Kd [1] | Kd (wild type PTN)
CC1(C)CC(O)CC(C)(C)N1[O] [4-hydroxy-TEMPO] | no non-specific interactions |  | 
Chondroitin Sulfate A [CSA] |  | failed to bind | ~17 nM
Chondroitin Sulfate E [CSE] |  | four to five | four to five
